# Active and inactive are the calls of the source. The calls are words filed in the database; no cut-off is given here.
# Experiments:
# Staphylococcus aureus [1] = assay: Antibacterial activity against Staphylococcus aureus ATCC 29213 measured after 16 to 20 hrs by microdilution method; format: functional
# Outline: (§1)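 CLSI broth microdilution: two-fold serial dilutions in triplicate in cation-adjusted Mueller–Hinton broth with 2% NaCl, inoculum 5 × 10^5 CFU/mL, incubated at 37 °C for 16–20 h. MIC is the lowest concentration preventing visible growth.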
# Staphylococcus aureus [2] = assay: Antibacterial activity against Staphylococcus aureus ATCC 29213 measured after 16 to 20 hrs in presence of bovine serum albumin by microdilution method; format: functional
# Outline: (§2)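 S. aureus ATCC29213 MIC was run by CLSI microdilution in cation-adjusted Mueller–Hinton broth plus 2% NaCl, with and without 0.5% bovine serum albumin. Compounds were two-fold serially diluted in triplicate, inoculum was 5 × 10^5 CFU/mL, and plates were incubated at 37 °C for 16–20 h. The endpoint was the lowest concentration with no visible growth.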
# Staphylococcus aureus [3] = assay: Antibacterial activity against clindamycin/erythromycin/spectinomycin-resistant mec-positive Staphylococcus aureus NRS70 measured after 16 to 20 hrs by microdilution method; format: functional
# Outline: (§3)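 CLSI broth microdilution; two-fold serial compound dilutions in triplicate in cation-adjusted Mueller–Hinton broth with 2% NaCl, inoculum 5 × 10^5 CFU/mL; 37 °C for 16–20 h; MIC = lowest concentration with no visible growth.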
# Staphylococcus aureus [4] = assay: Antibacterial activity against multi-drug resistant mecA-positive Staphylococcus aureus NRS119 measured after 16 to 20 hrs by microdilution method; format: functional; outline: as §3
# Staphylococcus aureus [5] = assay: Antibacterial activity against multi-drug resistant mecA-positive Staphylococcus aureus ATCC 27660 measured after 16 to 20 hrs by microdilution method; format: functional; outline: as §3
# Staphylococcus aureus [6] = assay: Antibacterial activity against multi-drug resistant mec-positive Staphylococcus aureus USA300 measured after 16 to 20 hrs by microdilution method; format: functional; outline: as §3
# HeLa = assay: Cytotoxicity against human HeLa cells assessed as reduction in cell viability measured after 16 hrs by XTT assay; format: cell-based
# Outline: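 HeLa cells (ATCC CCL-2), run in triplicate. Viability was read by XTT, and IC50 was obtained by nonlinear regression.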
# Staphylococcus aureus [7] = assay: Selectivity ratio of MIC for Staphylococcus aureus ATCC 29213 in presence of bovine serum albumin to MIC for Staphylococcus aureus ATCC 29213 in absence of bovine serum albumin; format: functional; outline: as §2
# [8] = test system: Staphylococcus epidermidis; assay: Antibacterial activity against Staphylococcus epidermidis ATCC 35547 measured after 16 to 20 hrs by microdilution method; format: functional; outline: as §3
# Streptococcus pneumoniae = assay: Antibacterial activity against Streptococcus pneumoniae ATCC 49619 measured after 16 to 20 hrs by microdilution method; format: functional; outline: as §1
# Clostridioides difficile = assay: Antibacterial activity against Clostridium difficile ATCC 43255 measured after 16 to 20 hrs by microdilution method; format: functional
# Bacillus cereus = assay: Antibacterial activity against Bacillus cereus ATCC 13061 measured after 16 to 20 hrs by microdilution method; format: functional; outline: as §1
# Bacillus licheniformis = assay: Antibacterial activity against Bacillus licheniformis ATCC 12759 measured after 16 to 20 hrs by microdilution method; format: functional; outline: as §1
# Enterococcus faecalis = assay: Antibacterial activity against Enterococcus faecalis ATCC 29212 measured after 16 to 20 hrs by microdilution method; format: functional; outline: as §1
# [9] = Elimination half life in ICR mouse at 10 mg/kg, iv by UV-UPLC analysis; format: ADME, organism-based; details: ICR, in vivo, read-out: beta t1/2
# Outline: (§4)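 Female ICR mice, 6–8 weeks old, 20–25 g. Each received 50 μL by tail-vein injection (5 or 10 mg/kg) of a filter-sterilized 2 or 4 mg/mL solution in 20% DMSO/10% Tween-80/70% water. Terminal blood was collected and plasma harvested by centrifugation. Plasma was precipitated with acetonitrile containing internal standard, and the supernatant was analyzed by C18 UPLC with UV detection at 285 nm.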
# [10] = Volume of distribution in ICR mouse at 10 mg/kg, iv by UV-UPLC analysis; format: ADME, organism-based; details: in vivo; outline: as §4
# [11] = Elimination half life in ICR mouse at 10 mg/kg, po administered via gavage by UV-UPLC analysis; format: ADME, organism-based; details: in vivo, read-out: beta t1/2 (converted)
# Staphylococcus aureus [12] = assay: Bacteriostatic activity against clindamycin/erythromycin/spectinomycin-resistant mec-positive Staphylococcus aureus NRS70 assessed as log reduction in bacterial count at 0.5 to 16 times MIC by time-kill assay; format: functional
# [13] = molecular target: T1, MecA (Staphylococcus aureus) (UniProt Q7DHH4); assay: (§5) Binding affinity to PBP2a in clindamycin/erythromycin/spectinomycin-resistant mec-positive Staphylococcus aureus NRS70 assessed potentiation of piperacillin and tazobactam-induced bactericidal activity by measuring log reduction in bacterial count at 0.5 times MIC measured after 12 hrs by time-kill assay
# T1 sequence (whole entry): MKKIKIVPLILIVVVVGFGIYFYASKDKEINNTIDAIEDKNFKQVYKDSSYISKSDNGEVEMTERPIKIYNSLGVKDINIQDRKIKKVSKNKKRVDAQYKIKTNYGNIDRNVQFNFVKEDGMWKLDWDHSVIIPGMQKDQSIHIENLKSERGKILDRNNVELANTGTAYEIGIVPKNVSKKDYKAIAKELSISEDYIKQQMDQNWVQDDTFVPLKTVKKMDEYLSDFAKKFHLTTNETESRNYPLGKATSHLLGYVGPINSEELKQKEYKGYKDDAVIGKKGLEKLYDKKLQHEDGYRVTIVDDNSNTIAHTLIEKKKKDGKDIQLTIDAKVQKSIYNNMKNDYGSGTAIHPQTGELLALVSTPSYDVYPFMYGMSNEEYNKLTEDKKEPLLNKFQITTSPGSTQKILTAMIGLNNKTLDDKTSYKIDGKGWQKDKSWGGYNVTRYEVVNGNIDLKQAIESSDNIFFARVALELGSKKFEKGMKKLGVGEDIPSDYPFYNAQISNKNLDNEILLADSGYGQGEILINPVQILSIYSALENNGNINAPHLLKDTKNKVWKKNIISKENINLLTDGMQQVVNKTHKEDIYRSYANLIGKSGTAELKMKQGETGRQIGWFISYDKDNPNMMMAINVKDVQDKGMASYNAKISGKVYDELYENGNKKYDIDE
# [14] = molecular target: T1, MecA (Staphylococcus aureus); assay: as §5, with “measuring” for “measuring log”, “24” for “12”
# Staphylococcus aureus [15] = assay: Bactericidal activity against methicillin resistant Staphylococcus aureus NRS70 infected in ICR mouse model of neutropenic thigh infection assessed as log reduction in bacterial count in thigh at 20 mg/kg, sc administered at 8 hrs interval for 3 times starting from 1 hr post infection and measured 24 hrs post infection; format: functional
# Outline: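 Female ICR mice (6–8 weeks, 20–25 g) made neutropenic with cyclophosphamide 200 mg/kg ip at 4 and 1 days pre-infection; 0.1 mL NRS70 at 1 × 10^6 CFU/mL in brain heart infusion injected into right thigh; drug in 10% DMSO/90% water sc every 8 h ×3 from 1 h post-infection; thigh CFU counted at 24 h; n = 8/group; mean ± SEM, one-way ANOVA with Tukey test.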
# [16] = Selectivity index, ratio of IC50 for human HeLa cells to MIC for clindamycin/erythromycin/spectinomycin-resistant mec-positive Staphylococcus aureus NRS70; format: toxicity
# Outline: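 HeLa cytotoxicity by XTT assay in triplicate, IC50 by nonlinear regression; ratio IC50 over broth microdilution MIC against NRS70.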
# [17] = Protein binding in human plasma at 10 uM measured after 6 hrs UV-UPLC based rapid equilibrium dialysis method; format: ADME, cell-free
# Outline: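 Rapid equilibrium dialysis: human plasma was cleared by centrifugation and spiked from a 1 mM DMSO stock to a final 10 μM, against 0.1 M PBS pH 7.4. Dialysis ran 6 h at 37 °C with orbital shaking. Buffer (free) and plasma (total) aliquots were mixed with internal standard in acetonitrile and measured by UPLC-UV at 285 nm. B% = (Cp−Cf)/Cp×100.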
# [18] = AUC (0 to last) in ICR mouse at 5 mg/kg, iv by UV-UPLC analysis; format: ADME, organism-based; design: dose 5 mg/kg, route intravenous, time 0 - last; details: in vivo; outline: as §4
# [19] = Clearance in ICR mouse at 5 mg/kg, iv by UV-UPLC analysis; format: ADME, organism-based; details: in vivo; outline: as §4
# [20] = Clearance in ICR mouse at 5 mg/kg, iv by UV-UPLC analysis relative to hepatic blood flow; format: ADME, organism-based; details: in vivo; outline: as §4
# Enterococcus faecium = assay: Antibacterial activity against Enterococcus faecium NCTC 7171 measured after 16 to 20 hrs by microdilution method; format: functional; outline: as §1
SMILES,MIC (Staphylococcus aureus [1]) [µg/mL],MIC (Staphylococcus aureus [2]) [µg/mL],MIC (Staphylococcus aureus [3]) [µg/mL],MIC (Staphylococcus aureus [4]) [µg/mL],MIC (Staphylococcus aureus [5]) [µg/mL],MIC (Staphylococcus aureus [6]) [µg/mL],IC50 (HeLa) [µg/mL],selectivity ratio (Staphylococcus aureus [7]),selectivity ratio [16],PPB [17] [%],AUC(0-t) [18] [ng·h/mL],clearance [19] [mL/min/kg],CL [20] [%],also measured
N#Cc1ccc(/C=C/c2nc3ccccc3c(=O)n2-c2cccc(C(=O)O)c2)cc1,2,8,2,1,2,0.5,173,<=4,,,,,,MIC [8]: 1 µg/mL; MIC (Streptococcus pneumoniae): 16 µg/mL; MIC (Clostridioides difficile): 128 µg/mL; MIC (Bacillus cereus): > 128 µg/mL; MIC (Bacillus licheniformis): > 128 µg/mL; MIC (Enterococcus faecalis): > 128 µg/mL; half-life [9]: > 20 h; Vd [10]: 0.3 L/kg; half-life [11]: > 20 h; log(activity) (Staphylococcus aureus [12]): <3; log(activity) [13]: > 3; Activity [14]: inactive; log(activity) (Staphylococcus aureus [15]): 0.67
C#Cc1ccc(/C=C/c2nc3ccccc3c(=O)n2-c2cccc(S(N)(=O)=O)c2)cc1,,0.5,,0.06,,,61,,1020,98.2,2970,28.2,> 10,
N#Cc1ccc(/C=C/c2nc3ccccc3c(=O)n2-c2cccc(NC(=O)CCc3cnc[nH]3)c2)cc1,8,,,,,,,,,,,,,MIC (Enterococcus faecium): 16 µg/mL
N#Cc1ccc(/C=C/c2nc3ccccc3c(=O)n2-c2cccc(S(N)(=O)=O)c2)cc1,0.25,0.5,0.06,0.125,0.06,0.06,> 64,<=4,> 1070,97.1,850,98,> 10,

# Reference: ChEMBL document CHEMBL4342526, “Exploration of the Structural Space in 4(3H)-Quinazolinone Antibacterials” (J Med Chem, 2020)
